# ChEMBL document CHEMBL1123678, “Octahydropyrazino[2',3':3,4]pyrido[1,2-a]indoles. A new class of potent antihypertensive agents” (1987)
# Calls of active or inactive are those of the source. No cut-off for these calls is given here.
# What was measured:
# [1] = tested on: Rattus norvegicus; assay: Antihypertensive activity was determined in cannulated spontaneously hypertensive rats(SHR) and maximum decrease of mean arterial blood pressure (MABP) at 10 mg/kg oral dose; type: functional, Artery
# Method in brief: (§1)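 Cannulated SHR given compound by gastric gavage in 0.5% methylcellulose (5 mL/kg), doses 0.1–50 mg/kg, 4–8 animals per dose, after 1-h equilibration. MABP recorded for 4 h; maximal % decrease reported with time to peak effect. Significance by two-way analysis of variance.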
# [2] = tested on: Rattus norvegicus; assay: Vasopressor responses to epinephrine as a measure of the alpha-1-adrenoceptor blocking activity at 10 mg/kg administered orally was reported to be antagonized; type: functional, organism-based; parameters: dose 10 mg/kg
# [3] = tested on: Rattus norvegicus; assay: Antihypertensive activity was determined in cannulated spontaneously hypertensive rats(SHR) and maximum decrease of mean arterial blood pressure (MABP) at 50 mg/kg oral dose; type: functional, Artery; method in brief: as §1
# [4] = tested on: Rattus norvegicus; assay: Antihypertensive activity was determined in cannulated spontaneously hypertensive rats(SHR) and maximum decrease of mean arterial blood pressure (MABP) at 1 mg/kg oral dose; type: functional, Artery; method in brief: as §1
# [5] = tested on: Rattus norvegicus; assay: Antihypertensive activity was determined in cannulated spontaneously hypertensive rats(SHR) and maximum decrease of mean arterial blood pressure (MABP) at 2.5 mg/kg oral dose; type: functional, Artery; method in brief: as §1
# [6] = tested on: Rattus norvegicus; assay: Antihypertensive activity was determined in cannulated spontaneously hypertensive rats(SHR) and marked bradycardia was reported at a dose of 10 mg/kg; type: functional, organism-based; parameters: dose 10 mg/kg
# [7] = tested on: Rattus norvegicus; assay: Vasopressor responses to epinephrine as a measure of the alpha-1-adrenoceptor blocking activity at 1 mg/kg administered orally was reported to be reversed; type: functional, organism-based; parameters: dose 1 mg/kg
# [8] = tested on: Rattus norvegicus; assay: Vasopressor responses to epinephrine as a measure of the alpha-1-adrenoceptor blocking activity at 2.5 mg/kg administered orally was reported to be reversed; type: functional, organism-based; parameters: dose 2.5 mg/kg
# [9] = tested on: Rattus norvegicus; assay: Vasopressor responses to epinephrine as a measure of the alpha-1-adrenoceptor blocking activity at 10 mg/kg administered orally was reported to be reversed; type: functional, organism-based; parameters: dose 10 mg/kg
# [10] = tested on: Rattus norvegicus; assay: Antihypertensive activity was determined in cannulated spontaneously hypertensive rats(SHR) and maximum decrease of mean arterial blood pressure (MABP) at 25 mg/kg oral dose; type: functional, Artery; method in brief: as §1
# [11] = tested on: Rattus norvegicus; assay: Antihypertensive activity was determined in cannulated spontaneously hypertensive rats(SHR) and marked bradycardia was reported at a dose of 50 mg/kg; type: functional, organism-based; parameters: dose 50 mg/kg
# [12] = tested on: Rattus norvegicus; assay: Vasopressor responses to epinephrine as a measure of the alpha-1-adrenoceptor blocking activity at 25 mg/kg administered orally was reported to have no change; type: functional, organism-based; parameters: dose 25 mg/kg
# [13] = tested on: Rattus norvegicus; assay: Vasopressor responses to epinephrine as a measure of the alpha-1-adrenoceptor blocking activity at 50 mg/kg administered orally was reported to be antagonized; type: functional, organism-based; parameters: dose 50 mg/kg
# [14] = tested on: Rattus norvegicus; assay: Vasopressor responses to epinephrine as a measure of the alpha-1-adrenoceptor blocking activity at 10 mg/kg administered orally was reported to have no change; type: functional, organism-based; parameters: dose 10 mg/kg
# [15] = tested on: Rattus norvegicus; assay: Antihypertensive activity was determined in cannulated spontaneously hypertensive rats(SHR) and heart rate response was reported to reduce by 10-25% after 4 hr at a peroral dose of 5 mg/kg; type: functional, organism-based; parameters: dose 5 mg/kg
# [16] = tested on: Rattus norvegicus; assay: Antihypertensive activity was determined in cannulated spontaneously hypertensive rats(SHR) and heart rate response was reported to be reduce by 10-25% after 4 hr at a dose of 50 mg/kg; type: functional, organism-based; parameters: dose 50 mg/kg
# [17] = tested on: Rattus norvegicus; assay: Antihypertensive activity was determined in cannulated spontaneously hypertensive rats(SHR) and heart rate response was reported to reduce by 10-25% after 4 hr at a peroral dose of 10 mg/kg; type: functional, organism-based; parameters: dose 10 mg/kg
# [18] = tested on: Rattus norvegicus; assay: Antagonism of vasopressor responses to epinephrine as a measure of the alpha-1-adrenoceptor blocking activity at 10 mg/kg administered orally was reported to have no change; type: functional, organism-based; parameters: dose 10 mg/kg
compound,measurement,setting,value
Cc1c2n(c3ccccc13)CCC1C2NCCN1C(C)C.Cl.Cl (centres undefined),Decrease in MABP,[1],12%
same,Activity,[2],Vasopressor response antagonized
Cc1c2n(c3ccccc13)CCC1C2N(C)CCN1C.Cl.Cl (centres undefined),Decrease in MABP,[3],12%
Br.CCCN1CCN(CC)C2CCn3c(c(C)c4ccccc43)C21 (centres undefined),Decrease in MABP,[1],42%
same,Decrease in MABP,[4],13%
same,Decrease in MABP,[5],24%
same,HR,[6],Heart rate response was reported to reduce by 10-25% after 4 hr at a peroral dose of 1.0 mg/kg
same,Activity,[7],Vasopressor response reversed
same,Activity,[8],Vasopressor response reversed
same,Activity,[9],Vasopressor response reversed
Br.Br.CCN1CCNC2c3c(C)c4ccccc4n3CCC21 (centres undefined),Decrease in MABP,[1],23%
same,Decrease in MABP,[10],26%
same,Decrease in MABP,[3],31%
same,HR,[11],Heart rate response was reported to reduce by 10-25% after 4 hr at a peroral dose of 25 mg/kg
same,Activity,[12],inactive
same,Activity,[13],Vasopressor response antagonized
same,Activity,[14],inactive
Cc1c2n(c3ccccc13)CCC1C2N(C)CCN1C (centres undefined),HR,[15],Heart rate response was reported to reduce by 10-25% after 4 hr at a peroral dose of 10 mg/kg
same,Activity,[13],Vasopressor response antagonized
same,HR,[16],Heart rate response was reported to be reduce by 10-25% after 4 hr at a dose of 50 mg/kg
same,HR,[17],Heart rate response was reported to reduce by 10-25% after 4 hr at a peroral dose of 10 mg/kg
same,Activity,[9],Vasopressor response reversed
Cc1c2n(c3ccccc13)CCC1C2NCCN1CCOc1ccccc1 (centres undefined),Decrease in MABP,[1],7%
same,Activity,[14],inactive
CCN1CCN(CC)C2c3c(C)c4cc(Br)ccc4n3CCC21.Cl (centres undefined),Decrease in MABP,[1],15%
same,Activity,[9],Vasopressor response reversed
CCCCN1CCN(CC)C2CCn3c(c(C)c4ccccc43)C21.Cl.Cl (centres undefined),Decrease in MABP,[1],36%
same,Decrease in MABP,[4],16%
same,Activity,[7],Vasopressor response reversed
same,HR,[17],Heart rate response was reported to reduce by 10-25% after 4 hr at a peroral dose of 10 mg/kg
same,Activity,[9],Vasopressor response reversed
CCN1CCNC2CCn3c(c(C)c4ccccc43)C21 (centres undefined),Decrease in MABP,[1],14%
same,Activity,[18],inactive
same,HR,[17],Heart rate response was reported to reduce by 10-25% after 4 hr at a peroral dose of 10 mg/kg
